From ChEMBL document CHEMBL4373686, “Methyl sulfonamide substituents improve the pharmacokinetic properties of bicyclic 2-pyridone based Chlamydia trachomatis inhibitors” (Medchemcomm, 2019)
In brackets after ≈: the same amount, converted by molar mass. Activity calls are given as the source filed them. The rule behind the calls is not given here.

Key:
Chlamydia trachomatis [1] = assay: (§1) Antibacterial activity against Chlamydia trachomatis 434/Bu serovar L2/ATCC VR-902B in HeLa 229 cells infected with cell lysates from 48 hrs at 2.5 uM compound treated HeLa 229 cells with Chlamydia trachomatis infection assessed as inhibition of reinfection and measured after 48 hrs post re-infection by DAPI staining based arrayscan automated microscopic method relative to control; type: functional, organism-based
Method in brief: (§2)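 HeLa 229 cells infected with C. trachomatis L2 EBs at MOI 0.3–0.5; compound added in RPMI 1 h post infection; 44–48 h, then water lysis. 10-fold serial dilutions of lysate reinfect fresh HeLa; 44–46 h, methanol fixed, anti-Chlamydia/FITC antibody plus DAPI stain, IFUs counted by automated microscopy; % IFU versus DMSO control; three independent experiments, duplicates.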

HeLa 229 = assay: Cytotoxicity against human HeLa 229 cells assessed as cell viability at 10 uM after 48 hrs resazurin dye based fluorescence method relative to control; conditions: hela 229, 48 h
Method in brief: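 HeLa cells in colorless DMEM with 10% FBS, compound in 0.5% DMSO for 48 h; resazurin added, 3 h at 37 °C, 5% CO2, dark; fluorescence ex 535/em 595 nm; triplicate wells as percent of DMSO control.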

Chlamydia trachomatis [2] = assay: as §1, with “1” for “2.5”; type: functional, organism-based; method in brief: as §2
[3] = Intrinsic clearance in human liver microsomes at 1 uM incubated for 5 to 60 mins in presence of NADPH by LC-MS/MS analysis; type: ADME, Microsome
Method in brief: (§3)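 Liver microsomes 0.5 mg/ml, compound 1 μM in 100 mM phosphate pH 7.4; started with 1 mM NADPH (final). Sampled 0–60 min, quenched in cold acetonitrile, parent remaining by LC-MS/MS; ln % remaining versus time fitted by linear regression.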

[4] = Fraction unbound in CD-1 mouse plasma at 10 uM incubated for 4 hrs by LC-MS/MS-based equilibrium dialysis method; type: ADME, cell-free
Method in brief: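 Rapid equilibrium dialysis: 10% CD-1 mouse plasma in isotonic buffer spiked to 10 μM compound, 1% DMSO final, against phosphate buffer pH 7.4; 37 °C, 900 rpm, 4 h. Matrix-matched samples precipitated with methanol, LC-MS/MS; fu corrected for plasma dilution.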

[5] = Intrinsic clearance in mouse liver microsomes at 1 uM incubated for 5 to 60 mins in presence of NADPH by LC-MS/MS analysis; type: ADME, Microsome; method in brief: as §3
[6] = Clearance in C3H/HeJ mouse at 1.2 mg/kg, iv measured upto 24 hrs; conditions: in vivo
[7] = Apparent permeability from apical to basolateral side in human Caco2 cells at 1 uM after 15 to 60 mins by LC-MS/MS analysis; type: ADME, cell-based; conditions: caco-2, 1 µM
Method in brief: (§4)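 Caco-2 monolayers (passage 94–105) used on day 21 on filter supports; 1 μM donor solution applied apical or basolateral, pH 7.4 both chambers, 37 °C, 500 rpm stirring. Receiver sampled at 15, 30, 60 min, donor at 60 min for mass balance; LC-MS/MS with warfarin internal standard.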

[8] = Volume of distribution at steady state in C3H/HeJ mouse at 1.2 mg/kg, iv measured upto 24 hrs; conditions: in vivo
[9] = Efflux ratio of apparent permeability in human Caco2 cells at 1 uM after 15 to 60 mins by LC-MS/MS analysis; type: ADME, cell-based; conditions: caco-2, 1 µM; method in brief: as §4
[10] = Half life in C3H/HeJ mouse at 1.2 mg/kg, iv measured upto 24 hrs; conditions: in vivo
[11] = Cmax in C3H/HeJ mouse at 1.2 mg/kg, iv measured upto 24 hrs; conditions: in vivo
[12] = Solubility of compound in PBS at 0.2 to 0.5 mg after 48 hrs by LC-MS/MS based shake flask method; type: physicochemical
[13] = AUC (0 to infinity) C3H/HeJ mouse at 1.2 mg/kg, iv measured upto 24 hrs; conditions: in vivo
[14] = Cmax in C3H/HeOuJ mouse at 0.9 mg/kg, iv measured upto 24 hrs; type: ADME, organism-based; parameters: dose 0.9 mg/kg, route intravenous; conditions: in vivo
Method in brief: (§5)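 Female C3H mice, three per dose and route; IV as 50 μL tail-vein injection in PBS with 10% cremophor, 5% EtOH, 4% DMSO; PO as 100 μL gavage in lipid-vehicle/water emulsion. Tail-vein blood at 10 min (IV) and 0.5–24 h; acetonitrile mixed, methanol extracted, LC-MS/MS against spiked blank blood standards; non-compartmental analysis, errors as SD.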

[15] = Clearance in C3H/HeOuJ mouse at 0.9 mg/kg, iv measured upto 24 hrs; type: ADME, organism-based; conditions: in vivo; method in brief: as §5
[16] = Volume of distribution at steady state in C3H/HeJ mouse at 0.9 mg/kg, iv measured upto 24 hrs; conditions: in vivo
[17] = Half life in C3H/HeOuJ mouse at 0.9 mg/kg, iv measured upto 24 hrs; type: ADME, organism-based; conditions: in vivo; method in brief: as §5
[18] = AUC (0 to infinity) C3H/HeOuJ mouse at 0.9 mg/kg, iv measured upto 24 hrs; type: ADME, organism-based; parameters: dose 0.9 mg/kg, route intravenous, time infinity; conditions: in vivo; method in brief: as §5
[19] = Half life in C3H/HeJ mouse at 1 mg/kg, iv measured upto 24 hrs; type: ADME, organism-based; conditions: in vivo; method in brief: as §5
[20] = Oral bioavailability in C3H/HeOuJ mouse at 10 mg/kg measured upto 24 hrs; conditions: in vivo
[21] = Clearance in C3H/HeOuJ mouse at 1 mg/kg, iv measured upto 24 hrs; conditions: in vivo
Chlamydia trachomatis [22] = assay: Antibacterial activity against Chlamydia trachomatis serovar D/ATCC VR-885 infected in C3H/HeJ mouse assessed as reduction in vaginal infection at 10 mg/kg, po BID administered 21 consecutive days by vaginal swab based immunostaining arrayscan automated microscopic method; type: functional, organism-based; conditions: in the assay text read “7 consecutive days” for “21 consecutive days”
Method in brief: (§6)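 Female C3H/HeJ mice given 2.4 mg medroxyprogesterone acetate s.c. 10 and 3 days before intravaginal infection (5000 CFU). Nine mice dosed by gavage 100 μL of 2.33 mg/mL emulsion, twice daily; vehicle and doxycycline groups. Vaginal swabs on days 2–21 titrated on HeLa cells, immunostained, counted by automated microscopy.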

[23] = Cmax in C3H/HeJ mouse at 10 mg/kg, po measured upto 24 hrs; type: ADME, organism-based; parameters: dose 10 mg/kg, route oral; conditions: in vivo; method in brief: as §5
[24] = AUC (0 to infinity) in C3H/HeOuJ mouse at 10 mg/kg, po measured upto 24 hrs; conditions: in vivo
[25] = Cmax in C3H/HeOuJ mouse at 1 mg/kg, iv measured upto 24 hrs; conditions: in vivo
[26] = Half life in C3H/HeOuJ mouse at 10 mg/kg, po measured upto 24 hrs; conditions: in vivo
[27] = AUC (0 to infinity) in C3H/HeOuJ mouse at 1 mg/kg, iv measured upto 24 hrs; conditions: in vivo
[28] = Volume of distribution at steady state in C3H/HeJ mouse at 1 mg/kg, iv measured upto 24 hrs; type: ADME, organism-based; conditions: in vivo; method in brief: as §5
[29] = Tmax in C3H/HeOuJ mouse at 10 mg/kg, po measured upto 24 hrs; conditions: in vivo
[30] = Toxicity in C3H/HeJ mouse infected with Chlamydia trachomatis serovar D/ATCC VR-885 assessed as vital signs at 10 mg/kg, po BID administered 21 consecutive days; type: organism-based; conditions: in vivo, in the assay text read “7 consecutive days” for “21 consecutive days”; method in brief: as §6

SMILES	inhibition (Chlamydia trachomatis [1])	Activity (HeLa 229)	inhibition (Chlamydia trachomatis [2])	also measured
CS(=O)(=O)Nc1c(Cc2cccc3ccccc23)cc(=O)n2c1SCC2c1nc(-c2ccccc2)n[nH]1 (racemic)	20%	93%		
COc1c(Cc2cccc(C)c2C)cc(=O)n2c1SCC2C(=O)Nc1ccccc1 (racemic)	51%	89%	22%	
CC(=O)Nc1c(Cc2cccc3ccccc23)cc(=O)n2c1SCC2C(=O)Nc1ccccc1 (racemic)	3%	90%	44%	
O=C(Nc1ccccc1)C1CSc2c(C3CC3)c(Cc3cccc4ccccc34)cc(=O)n21 (racemic)	87%		67%	
COc1c(Cc2cccc(C)c2C)cc(=O)n2c1SCC2c1nc(-c2ccccc2)no1 (racemic)	1%	91%		
CC(C)Nc1c(Cc2cccc3ccccc23)cc(=O)n2c1SCC2C(=O)Nc1ccccc1 (racemic)	79%	91%	25%	
COc1c(Cc2cccc3ccccc23)cc(=O)n2c1SCC2n1cc(-c2ccccc2)nn1 (racemic)	81%	87%		
COc1c(Cc2cccc3ccccc23)c(N)c(=O)n2c1SCC2C(=O)Nc1ccccc1 (racemic)	25%	94%		
Cc1cccc(NC(=O)C2CSc3c(NS(C)(=O)=O)c(Cc4cccc5ccccc45)cc(=O)n32)c1 (racemic)	-2%	92%		
Nc1c(Cc2cccc3ccccc23)c(C2CC2)c2n(c1=O)C(n1cc(-c3ccccc3)nn1)CS2 (racemic)	91%		90%	CLH [3]: 187 µL/min/mg; Fu [4]: < 0.1%; CLH [5]: 135 µL/min/mg; CL [6]: 0.51 L/h; Papp [7]: 0.33 ×10⁻⁶ cm/s; Vdss [8]: 27 L/kg; Ratio [9]: 0.6; t1/2 [10]: 3.7 h; Cmax [11]: 40 nM; solubility thermodynamic at 48 h [12]: 0.31 µM (≈ 0.152 µg/mL); AUC(0-inf) [13]: 0.1 µM·h
COc1c(Cc2cccc(C)c2C)c(N)c(=O)n2c1SCC2C(=O)Nc1cc(C)cc(F)c1 (racemic)	47%	92%		
COc1c(Cc2cccc(C)c2C)c(N)c(=O)n2c1SCC2C(=O)Nc1ccccc1 (racemic)	25%	94%		
COc1c(Cc2cccc(C)c2C)c(N)c(=O)n2c1SCC2c1nc(-c2ccccc2)no1 (racemic)	17%	94%		
COc1c(Cc2cccc3ccccc23)cc(=O)n2c1SCC2C(=O)Nc1ccccc1 (racemic)	24%	91%		
CS(=O)(=O)Nc1c(Cc2cccc3ccccc23)cc(=O)n2c1SCC2n1cc(-c2ccccc2)nn1 (racemic)	88%	91%		
COc1c(Cc2cccc3ccccc23)c(N)c(=O)n2c1SCC2C(=O)Nc1ccc(C)cc1 (racemic)	51%	91%		
COc1c(Cc2cccc(C)c2C)cc(=O)n2c1SCC2C(=O)Nc1ccc(C)cc1 (racemic)	98%	88%	71%	
CN(C)c1c(Cc2cccc3ccccc23)cc(=O)n2c1SCC2C(=O)Nc1ccccc1 (racemic)	94%	92%	78%	
COc1c(Cc2cccc(C)c2C)cc(=O)n2c1SCC2C(=O)Nc1cc(C)cc(F)c1 (racemic)	95%	90%	77%	CLH [3]: 184 µL/min/mg; Fu [4]: 0.1%; Cmax [14]: 410 nM; CLH [5]: 440 µL/min/mg; Papp [7]: 2.1 ×10⁻⁶ cm/s; Ratio [9]: 3.2; solubility thermodynamic at 48 h [12]: 0.32 µM (≈ 0.145 µg/mL); CL [15]: 0.04 L/h; Vdss [16]: 1.1 L/kg; t1/2 [17]: 1.2 h; AUC(0-inf) [18]: 0.95 µM·h
CS(=O)(=O)Nc1c(Cc2cccc3ccccc23)cc(=O)n2c1SCC2C(=O)Nc1ccccc1 (racemic)	89%	94%	23%	CLH [3]: 39 µL/min/mg; Fu [4]: 0.39%; t1/2 [19]: 5.3 h; CLH [5]: 59 µL/min/mg; Papp [7]: 30 ×10⁻⁶ cm/s; F [20]: 41%; CL [21]: 0.01 L/h; Ratio [9]: 2; Activity (Chlamydia trachomatis [22]): inactive; solubility thermodynamic at 48 h [12]: 1.3 µM (≈ 0.657 µg/mL); Cmax [23]: 3700 nM; AUC [24]: 20.3 µM·h; Cmax [25]: 1700 nM; t1/2 [26]: 2.6 h; AUC [27]: 4.8 µM·h; Vdss [28]: 0.62 L/kg; Tmax [29]: 1 h; Activity [30]: Non-Toxic
O=C(Nc1ccccc1)C1CSc2c(O)c(Cc3cccc4ccccc34)cc(=O)n21 (racemic)	21%	93%		
Cc1cc(F)cc(NC(=O)C2CSc3c(NS(C)(=O)=O)c(Cc4cccc5ccccc45)cc(=O)n32)c1 (racemic)	6%	91%	6%	
Nc1c(Cc2cccc3ccccc23)c(C2CC2)c2n(c1=O)C(C(=O)Nc1ccccc1)CS2 (racemic)	98%		94%	
COC(=O)Nc1c(Cc2cccc3ccccc23)cc(=O)n2c1SCC2C(=O)Nc1ccccc1 (racemic)	12%	88%		
COc1c(Cc2cccc3ccccc23)cc(=O)n2c1SCC2C(=O)Nc1ccc(C)cc1 (racemic)	94%	89%	62%	
COc1c(Cc2cccc(C)c2C)c(N)c(=O)n2c1SCC2C(=O)Nc1ccc(C)cc1 (racemic)	56%	93%		
